We go through 15 molecules from ChEMBL document CHEMBL3271936, “Biologically oriented organic sulfur chemistry. 14. Antiinflammatory properties of some aryl sulfides, sulfoxides, and sulfones” (J Med Chem, 1976).

Data set [1] relates to Rattus norvegicus. In words: Antiinflammatory activity in Holtzman rat assessed as inhibition of UV radiation-induced erythema at 50 mg/kg, po relative to control. In kind it is functional. To be noted: Holtzmann.
In data set [2] the test system is Rattus norvegicus. In words: Antiinflammatory activity in Holtzman rat assessed as inhibition of carrageenan-induced paw edema at 50 mg/kg, po administered at 0.5 and 2.5 hrs prior to carrageenan-challenge relative to control. In kind it is functional. As to conditions: Holtzmann. A digest of the protocol:
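Carrageenan paw-edema assay in male or female Holtzman rats (180–190 g), five per group. Compound given orally at 50 mg/kg twice, at 2.5 h and 0.5 h before carrageenan injection into the hind paw. Inhibition of edema is expressed as percent versus controls.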

Data set [3] concerns Mus musculus. In words: Toxicity in mouse assessed as mortality at >= 0.3 g/kg, ip. The format is organism-based. As to conditions: in vivo, 300 mg/kg. In short, it runs like this:
(§1)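 Mice dosed intraperitoneally at two dose levels, three animals per compound (rarely two). The approximate lethal range was taken as survival at the lower dose and death at the higher, in g/kg. Dose brackets were 0.1–0.3, 0.3–1.0, and >1.0.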

In data set [4] the test system is Rattus norvegicus. In words: Antiinflammatory activity in po dosed Holtzman rat assessed as inhibition of UV radiation-induced erythema. In kind it is functional. To be noted: Holtzmann.
Data set [5] relates to Rattus norvegicus. In words: Antiinflammatory activity in specific pathogen-free Alderley Park 1 rat assessed as inhibition of adjuvant-induced swelling at 25 mg/kg/day, po treated for 2 days prior to adjuvant-challenge followed by compound administration for 18 days. In kind it is functional, organism-based. A digest of the protocol: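 Adjuvant arthritis assay in rats. Oral dosing at 25 mg/kg per day begins 2 days before adjuvant and continues 18 days after it, for 20 days in total.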

Data set [6] has as its system Mus musculus. In words: Antiinflammatory activity in mouse assessed as inhibition of carrageenan-induced edema at 30 mg/kg relative to control. In kind it is functional. (In general: The carrageenan paw model is a standard test of acute inflammation.)
For data set [7], the system named is Rattus norvegicus. In words: Antiinflammatory activity in Holtzman rat assessed as inhibition of carrageenan-induced paw edema at 35 mg/kg, po relative to control. The format is functional. To be noted: Holtzmann.
In data set [8] the test system is Mus musculus. The data set can be described thus: Toxicity in mouse assessed as mortality up to 0.3 g/kg, ip. In kind it is organism-based. As to conditions: in vivo, 300 mg/kg. In short, it runs like this:
as §1

Data set [9] deals with Rattus norvegicus. The data set can be described thus: Antiinflammatory activity in Holtzman rat assessed as inhibition of UV radiation-induced erythema at 25 mg/kg, po relative to control. The format is functional. To be noted: Holtzmann.

Calls of active or inactive are those of the source. The calls are words filed in the database; no cut-off is given here. Where only a bound is given, the exact number is not on record here.

Take `O=C(O)c1ccccc1S(=O)(=O)c1ccccc1`: the inhibition in vivo (commonly the relative decrease from the control value, in per cent) at 50 mg/kg is 0% in the data set with Rattus norvegicus [1] and 15% in the data set on Rattus norvegicus [2]. The Activity result with Mus musculus [3] is “Toxic”.
In the same order, the values of `Cc1cccc(S(=O)(=O)c2ccccc2C(=O)O)c1C` are 27%, 0% and “Toxic”.
In the case of `CCCCC1C(=O)N(c2ccccc2)N(c2ccccc2)C1=O` [PHENYLBUTAZONE], in the data set with Rattus norvegicus [2], the inhibition in vivo at 50 mg/kg came out at 50%. The 50% effective dose (ED50) – broadly, the dose at which the effect has come halfway, by size or by number of responders – in the data set on Rattus norvegicus [4] was 5 mg/kg.
For the molecule `Cc1cccc(Sc2ccccc2C(=O)O)c1C`, the results for the inhibition in vivo at 50 mg/kg in the data set with Rattus norvegicus [1] and in the data set with Rattus norvegicus [2] were 26% and 15%, respectively. Further, in the data set on Mus musculus [3], the Activity result is “Toxic”.
With `CC(C(=O)O)c1ccccc1Sc1ccccc1` (configuration not stated), the inhibition in vivo at 50 mg/kg in the data set on Rattus norvegicus [1] amounted to 33%; in the data set on Rattus norvegicus [2] it was 14%. Also, the Activity result in the data set on Mus musculus [3] is reported as “Toxic”.
Turning to `O=C(O)Cc1ccccc1[S+]([O-])c1ccccc1` (configuration not stated), the inhibition in vivo at 50 mg/kg in the data set with Rattus norvegicus [1] was 23%; in the data set on Rattus norvegicus [2], 30%. In addition, the inhibition entry in the data set with Rattus norvegicus [5] is “inactive”. Also, in the data set on Mus musculus [3], the Activity entry was “Toxic”.
Turning to `CC(=O)Oc1ccccc1C(=O)O` [ASPIRIN], the inhibition in vivo at 50 mg/kg in the data set with Rattus norvegicus [1] is 50%; with Rattus norvegicus [2] it was under 20%.
The matching figures for `Cc1cccc([S+]([O-])c2ccccc2C(=O)O)c1C` (configuration not stated): 0% and 15%.
In the case of `O=C(O)c1ccccc1[S+]([O-])c1cccc(C(F)(F)F)c1` (configuration not stated), the figures for the inhibition in vivo at 50 mg/kg in the data set with Rattus norvegicus [1] and in the data set on Rattus norvegicus [2] were 2% and 4%, respectively. Further, the Activity entry in the data set on Mus musculus [3] is “Toxic”.
For `O=C(O)Cc1ccccc1Sc1ccccc1`, the inhibition in vivo at 50 mg/kg with Rattus norvegicus [1] stood at 51%; in the data set on Rattus norvegicus [2], 23%. For the same molecule, the inhibition entry in the data set with Rattus norvegicus [5] was “inactive”. For the same molecule, the Activity entry in the data set with Mus musculus [3] is “Toxic”.
Consider `NCCSSc1ccccc1C(=O)O`, for which the inhibition in vivo at 30 mg/kg in the data set on Mus musculus [6] worked out at 40%.
For the molecule `O=C(O)c1ccccc1[S+]([O-])c1ccccc1` (configuration not stated), the inhibition in vivo at 50 mg/kg in the data set with Rattus norvegicus [1] is 0%; with Rattus norvegicus [2], 19%. Moreover, the Activity result in the data set with Mus musculus [3] is on record as “Toxic”.
Consider `CC(C(=O)O)c1ccccc1[S+]([O-])c1ccccc1` (configuration not stated), for which the figures for the inhibition in vivo at 50 mg/kg in the data set with Rattus norvegicus [1] and in the data set with Rattus norvegicus [2] were 7% and 8%, respectively.
In the case of `O=C(O)c1ccccc1S(=O)(=O)c1cccc(C(F)(F)F)c1`, the inhibition in vivo at 50 mg/kg with Rattus norvegicus [1] is 23%. For the same molecule, the Activity result with Mus musculus [3] was “Toxic”. In the data set on Rattus norvegicus [7], the inhibition in vivo at 35 mg/kg amounted to 6%.
Regarding `O=C(O)c1ccccc1Sc1cccc(C(F)(F)F)c1`, the Activity result in the data set with Mus musculus [8] is “Non-toxic”. Also, the inhibition in vivo at 50 mg/kg is 43% in the data set with Rattus norvegicus [1] and 18% with Rattus norvegicus [2]. In addition, the inhibition in vivo at 25 mg/kg in the data set on Rattus norvegicus [9] amounted to 0%.
